Assay results as given in ChEMBL document CHEMBL1154414, “In vitro and in vivo activities of T-705 against arenavirus and bunyavirus infections” (Antimicrob Agents Chemother, 2007).
Calls of active or inactive are those of the source. The calls are words filed in the database; no cut-off is given here.

Assays:
Pichinde virus [1] = experiment: Antiviral activity against Pichinde virus An 4763 infected Syrian golden hamster assessed as survival at 20 mg/kg, po twice daily for 7 days administered 72 hrs post viral-challenge; assay type: functional
[2] = Cytotoxicity against african green monkey Vero cells after 7 to 8 days by neutral-red dye uptake assay; assay type: cell-based; details: chlorocebus sabaeus
In short: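 Subconfluent (50-70%) Vero cells received half-log drug dilutions without virus and were held at 37°C, 5% CO2 for 7-8 days. Cells were stained with 0.034% neutral red for 2 h, and the dye was extracted 30 min in ethanol with Sorenson's citrate buffer. Absorbance was read at 540 nm as % of untreated controls. CC50 was derived by regression.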

Punta Toro virus [3] = experiment: Antiviral activity against 500 PFU Punta Toro virus Adames infected C57BL/6 mouse assessed as animals with detectable virus level in liver at 75 mg/kg, po twice daily administered 4 hrs before viral challenge measured on day 4 of viral infection; assay type: functional
In short: (§1)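 T-705 was suspended in 0.4% carboxymethylcellulose and given by oral gavage twice daily. Mice were infected subcutaneously with PTV. Five mice per group (10 placebo) were sacrificed on day 3 or 4. Liver homogenate or serum was serially diluted onto triplicate LLC-MK2 monolayers, and CPE was read at 6–8 days. The detection limit was 2.8 log10 CCID50 per 0.1 g liver or 0.1 ml serum.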

Pichinde virus [4] = experiment: Antiviral activity against Pichinde virus An 4763 infected Syrian golden hamster assessed as mean day of death at 30 mg/kg, po twice daily for 7 days administered 4 hrs before viral-challenge; assay type: functional
Punta Toro virus [5] = experiment: Antiviral activity against 500 PFU Punta Toro virus Adames infected C57BL/6 mouse assessed as animals with detectable virus level in liver at 5 mg/kg, po twice daily administered 4 hrs before viral challenge measured on day 3 of viral infection; assay type: functional; in short: as §1
Pichinde virus [6] = experiment: Antiviral activity against Pichinde virus An 4763 infected Syrian golden hamster assessed as mean serum ALT levels at 30 mg/kg, po twice daily for 7 days administered 4 hrs before viral-challenge measured on day 7 of viral infection; assay type: functional
Punta Toro virus [7] = experiment: Antiviral activity against 500 PFU Punta Toro virus Adames infected C57BL/6 mouse assessed as mean viral titer per 0.1 mL of serum at 5 mg/kg, po twice daily administered 4 hrs before viral challenge measured on day 3 of viral infection; assay type: functional
In short: (§2)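 Mice were infected subcutaneously with PTV and dosed by oral gavage twice daily; 5 per group (10 placebo) were killed on day 3 or 4. Liver homogenate or serum was serially diluted onto triplicate LLC-MK2 monolayers, and CPE was read 6–8 days later. 50% endpoints gave log10 CCID50 per 0.1 g liver or 0.1 ml serum. Detection range was 2.8–9.5; undetectable samples were assigned <2.8.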

Punta Toro virus [8] = experiment: Antiviral activity against Punta Toro virus Adames infected Syrian golden hamster assessed as mean serum ALT levels at 60 mg/kg, po twice daily administered 4 hrs before viral challenge measured on day 4 of viral infection; assay type: functional
Punta Toro virus [9] = experiment: Antiviral activity against 500 PFU Punta Toro virus Adames infected C57BL/6 mouse assessed as mean viral titer per 0.1 mL of serum at 200 mg/kg, po twice daily administered 4 hrs before viral challenge measured on day 4 of viral infection; assay type: functional; in short: as §2
Punta Toro virus [10] = experiment: Antiviral activity against 500 PFU Punta Toro virus Adames infected C57BL/6 mouse assessed as animals with detectable virus level in serum at 200 mg/kg, po twice daily administered 4 hrs before viral challenge measured on day 4 of viral infection; assay type: functional; in short: as §1
Punta Toro virus [11] = experiment: Antiviral activity against 500 PFU Punta Toro virus Adames infected C57BL/6 mouse assessed as mean viral titer per 0.1 mL of serum at 10 mg/kg, po twice daily administered 4 hrs before viral challenge measured on day 3 of viral infection; assay type: functional; in short: as §2
Punta Toro virus [12] = experiment: Antiviral activity against 500 PFU Punta Toro virus Adames infected C57BL/6 mouse assessed as inhibition of liver damage at 200 mg/kg, po twice daily administered 4 hrs before viral challenge measured on day 4 of viral infection; assay type: functional, organism-based; set-up: dose 200 mg/kg
In short: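 Mice were infected with PTV subcutaneously and dosed by oral gavage twice daily (0.4% CMC vehicle). Five animals per group (10 placebo) were sacrificed on day 3 or 4. Livers were scored 0–4 for hepatic icterus, where 0 is normal and 4 is maximal yellow coloration.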

Pichinde virus [13] = experiment: Antiviral activity against Pichinde virus An 4763 infected Syrian golden hamster assessed as mean day of death at 60 mg/kg, po twice daily for 7 days administered 4 hrs before viral-challenge; assay type: functional
Pichinde virus [14] = experiment: Antiviral activity against Pichinde virus An 4763 infected Syrian golden hamster assessed as mean day of death at 15 mg/kg, po twice daily for 7 days administered 4 hrs before viral-challenge; assay type: functional
Tacaribe virus = experiment: Antiviral activity against Tacaribe virus TRVL11573 assessed as reduction of 1 log10 unit viral titer yields after 7 to 8 days; assay type: functional; details: Mammarenavirus tacaribeense
Punta Toro virus [15] = experiment: Antiviral activity against 500 PFU Punta Toro virus Adames infected C57BL/6 mouse assessed as mean serum ALT levels at 30 mg/kg, po twice daily administered 4 hrs before viral challenge measured on day 3 of viral infection; assay type: functional
In short: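 C57BL/6 mice received subcutaneous PTV, then oral gavage twice daily for 5–7 days. T-705 was given in 0.4% CMC and ribavirin in saline. Five mice per group (10 placebo) were killed on day 3 or 4, and serum was collected. ALT activity was measured by kinetic assay. Three sham-infected mice set baselines.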

Punta Toro virus [16] = experiment: Antiviral activity against 500 PFU Punta Toro virus Adames infected C57BL/6 mouse assessed as mean viral titer per 0.1 mL of serum at 50 mg/kg, po twice daily administered 4 hrs before viral challenge measured on day 4 of viral infection; assay type: functional; in short: as §2
Pichinde virus [17] = experiment: Antiviral activity against Pichinde virus An 4763 infected Syrian golden hamster assessed as animals with detectable virus level in serum at 60 mg/kg, po twice daily for 7 days administered 4 hrs before viral-challenge measured on day 7 of viral infection; assay type: functional
Pichinde virus [18] = experiment: Antiviral activity against Pichinde virus An 4763 infected Syrian golden hamster assessed as animals with detectable virus level in liver at 30 mg/kg, po twice daily for 7 days administered 4 hrs before viral-challenge measured on day 7 of viral infection; assay type: functional
Punta Toro virus [19] = experiment: Antiviral activity against Punta Toro virus Adames infected Syrian golden hamster assessed as survival at 15 mg/kg, po twice daily for 6 days administered 4 hrs before viral challenge; assay type: functional
Punta Toro virus [20] = experiment: Antiviral activity against 500 PFU Punta Toro virus Adames infected C57BL/6 mouse assessed as mean day of death at 50 mg/kg, po twice daily for 5 days administered 4 hrs before viral challenge; assay type: functional
In short: (§3)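 Groups of 15 mice (25–30 placebo) were inoculated subcutaneously with PTV. Drug in 0.4% carboxymethylcellulose was given by oral gavage twice daily.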

[21] = system: Respiratory syncytial virus; experiment: Antiviral activity against Respiratory syncytial virus; assay type: functional, organism-based; details: human respiratory syncytial virus
Punta Toro virus [22] = experiment: Antiviral activity against 500 PFU Punta Toro virus Adames infected C57BL/6 mouse assessed as animals with detectable virus level in serum at 50 mg/kg, po twice daily administered 4 hrs before viral challenge measured on day 4 of viral infection; assay type: functional; in short: as §1
Pichinde virus [23] = experiment: Antiviral activity against Pichinde virus An 4763 infected Syrian golden hamster assessed as mean viral titer per 0.1 mL of serum at 15 mg/kg, po twice daily for 7 days administered 4 hrs before viral-challenge measured on day 7 of viral infection; assay type: functional
Influenza A virus = experiment: Antiviral activity against influenza A virus; assay type: functional, organism-based
Punta Toro virus [24] = experiment: Antiviral activity against 500 PFU Punta Toro virus Adames infected C57BL/6 mouse assessed as mean day of death at 75 mg/kg, po twice daily for 5 days administered 4 hrs before viral challenge; assay type: functional; in short: as §3

`NC(=O)c1ncn([C@@H]2O[C@H](CO)[C@@H](O)[C@H]2O)n1` [RIBAVIRIN] showed an Efficacy (Pichinde virus [1]) of 60% and a CC50 [2] of 156 µM.

Work on `NC(=O)c1nc(F)cnc1O` [FAVIPIRAVIR] yielded an Activity (Punta Toro virus [3]) of 0%, an Activity (Pichinde virus [4]) of 12.5 days and an Activity (Punta Toro virus [5]) of 0%. The Activity (Pichinde virus [6]) was 378 IU/L, the log10CCID50 (Punta Toro virus [7]) was 7.2 and the Activity (Punta Toro virus [8]) was 17 IU/L. For the same compound, the log10CCID50 (Punta Toro virus [9]) was <2.8, the Activity (Punta Toro virus [10]) was 0% and the log10CCID50 (Punta Toro virus [11]) was 6.2. The Activity (Punta Toro virus [12]) was “Active”, the Activity (Pichinde virus [13]) was 22 days and the Activity (Pichinde virus [14]) was 11.1 days. For the same compound, the EC90 (Tacaribe virus) was 6 µM, the Activity (Punta Toro virus [15]) was 9 IU/L and the log10CCID50 (Punta Toro virus [16]) was <3.1. For the same compound, the Activity (Pichinde virus [17]) was 0%, the Activity (Pichinde virus [18]) was 100% and the survival at 15 mg/kg (Punta Toro virus [19]) was 50%. The Activity (Punta Toro virus [20]) was >21 days, the EC50 [21] was 261 µM and the Activity (Punta Toro virus [22]) was 10%. For the same compound, the log10CCID50 (Pichinde virus [23]) was <5.3, the EC50 (Influenza A virus) was 0.083 µM and the Activity (Punta Toro virus [24]) was >21 days.
